From ChEMBL document CHEMBL4184148 (Bioorg Med Chem Lett, 2017)
pIC50: −log10 of the molar value.

Experiments:
[1] = target: Serine/threonine-protein kinase PLK4 (Homo sapiens, UniProt O00444); assay: Inhibition of GST-tagged human PLK4 (1 to 836 residues) by Lanthascreen binding assay
[2] = tested on: Tyrosine-protein kinase ABL1 (Homo sapiens), P00519 [Q252H]; assay: Binding affinity to human phosphorylated ABL1 Q252H mutant expressed in HEK293 cells at 1 uM by Kinomescan method relative to control; assay type: cell-based
[3] = target: Activin receptor type-2B (Homo sapiens) (UniProt Q13705); assay: Binding affinity to wild-type human ACVR2B (H169 to D504 residues) expressed in Escherichia coli BL21 at 1 uM by Kinomescan method relative to control
[4] = target: Mitogen-activated protein kinase kinase kinase 5 (Homo sapiens) (UniProt Q99683); assay: Binding affinity to wild-type human partial length ASK1 (E648 to S964 residues) expressed in Escherichia coli BL21 at 1 uM by Kinomescan method relative to control
Sequence of Mitogen-activated protein kinase kinase kinase 5 (Homo sapiens) (Q99683 whole entry, the tested form may be a part): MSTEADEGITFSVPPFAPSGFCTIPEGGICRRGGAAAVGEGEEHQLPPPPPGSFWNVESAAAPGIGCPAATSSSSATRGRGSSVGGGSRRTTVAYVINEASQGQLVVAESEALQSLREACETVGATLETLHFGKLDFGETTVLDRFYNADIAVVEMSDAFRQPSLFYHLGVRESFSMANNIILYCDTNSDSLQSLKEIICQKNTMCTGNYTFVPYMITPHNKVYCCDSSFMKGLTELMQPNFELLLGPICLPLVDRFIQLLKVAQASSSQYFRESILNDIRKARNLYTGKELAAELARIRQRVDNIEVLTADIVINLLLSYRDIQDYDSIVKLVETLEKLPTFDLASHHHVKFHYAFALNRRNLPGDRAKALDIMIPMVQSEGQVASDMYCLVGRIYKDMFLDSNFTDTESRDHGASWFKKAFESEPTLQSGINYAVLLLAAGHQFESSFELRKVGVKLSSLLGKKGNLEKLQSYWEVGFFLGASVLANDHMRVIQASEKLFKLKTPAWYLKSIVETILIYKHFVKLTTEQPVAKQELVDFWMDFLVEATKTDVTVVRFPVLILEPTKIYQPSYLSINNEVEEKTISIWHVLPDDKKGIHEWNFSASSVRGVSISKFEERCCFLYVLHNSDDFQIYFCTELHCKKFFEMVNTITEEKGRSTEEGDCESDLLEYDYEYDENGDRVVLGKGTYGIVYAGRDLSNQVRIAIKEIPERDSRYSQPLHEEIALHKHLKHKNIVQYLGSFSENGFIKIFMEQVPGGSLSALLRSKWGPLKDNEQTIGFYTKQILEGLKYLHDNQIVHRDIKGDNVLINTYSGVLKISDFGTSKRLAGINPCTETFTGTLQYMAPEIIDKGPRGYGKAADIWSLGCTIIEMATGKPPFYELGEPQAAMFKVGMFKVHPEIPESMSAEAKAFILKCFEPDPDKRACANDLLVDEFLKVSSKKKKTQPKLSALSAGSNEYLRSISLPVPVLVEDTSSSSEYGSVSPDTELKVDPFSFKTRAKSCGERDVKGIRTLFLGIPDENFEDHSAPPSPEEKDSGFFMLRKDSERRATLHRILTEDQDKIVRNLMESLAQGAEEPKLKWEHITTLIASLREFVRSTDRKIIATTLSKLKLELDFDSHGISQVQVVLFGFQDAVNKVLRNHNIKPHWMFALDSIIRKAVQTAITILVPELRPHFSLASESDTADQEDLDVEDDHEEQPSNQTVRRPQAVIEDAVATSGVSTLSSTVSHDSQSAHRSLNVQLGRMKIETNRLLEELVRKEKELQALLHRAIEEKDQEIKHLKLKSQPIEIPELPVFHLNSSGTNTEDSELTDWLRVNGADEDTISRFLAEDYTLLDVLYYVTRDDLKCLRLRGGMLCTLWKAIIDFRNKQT
Outline: (§1)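 Kinome-wide competition binding panel run by an outside provider, with each compound tested at a single concentration. Activity is read against the kinase panel.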

[5] = target: Calcium/calmodulin-dependent protein kinase type II subunit beta (Homo sapiens) (UniProt Q13554); assay: Binding affinity to wild-type human partial length CAMK2B (M1 to Q380 residues) expressed in Escherichia coli BL21 at 1 uM by Kinomescan method relative to control
[6] = target: Calcium/calmodulin-dependent protein kinase type II subunit delta (Homo sapiens) (UniProt Q13557); assay: Binding affinity to wild-type human partial length CAMK2D (M1 to E329 residues) expressed in Escherichia coli BL21 at 1 uM by Kinomescan method relative to control
[7] = target: Cyclin-dependent kinase 11A (Homo sapiens) (UniProt Q9UQ88); assay: Binding affinity to wild-type human partial length CDC2L2 (D391 to K730 residues) expressed in Escherichia coli BL21 at 1 uM by Kinomescan method relative to control
Sequence of Cyclin-dependent kinase 11A (Homo sapiens) (Q9UQ88 whole entry, the tested form may be a part): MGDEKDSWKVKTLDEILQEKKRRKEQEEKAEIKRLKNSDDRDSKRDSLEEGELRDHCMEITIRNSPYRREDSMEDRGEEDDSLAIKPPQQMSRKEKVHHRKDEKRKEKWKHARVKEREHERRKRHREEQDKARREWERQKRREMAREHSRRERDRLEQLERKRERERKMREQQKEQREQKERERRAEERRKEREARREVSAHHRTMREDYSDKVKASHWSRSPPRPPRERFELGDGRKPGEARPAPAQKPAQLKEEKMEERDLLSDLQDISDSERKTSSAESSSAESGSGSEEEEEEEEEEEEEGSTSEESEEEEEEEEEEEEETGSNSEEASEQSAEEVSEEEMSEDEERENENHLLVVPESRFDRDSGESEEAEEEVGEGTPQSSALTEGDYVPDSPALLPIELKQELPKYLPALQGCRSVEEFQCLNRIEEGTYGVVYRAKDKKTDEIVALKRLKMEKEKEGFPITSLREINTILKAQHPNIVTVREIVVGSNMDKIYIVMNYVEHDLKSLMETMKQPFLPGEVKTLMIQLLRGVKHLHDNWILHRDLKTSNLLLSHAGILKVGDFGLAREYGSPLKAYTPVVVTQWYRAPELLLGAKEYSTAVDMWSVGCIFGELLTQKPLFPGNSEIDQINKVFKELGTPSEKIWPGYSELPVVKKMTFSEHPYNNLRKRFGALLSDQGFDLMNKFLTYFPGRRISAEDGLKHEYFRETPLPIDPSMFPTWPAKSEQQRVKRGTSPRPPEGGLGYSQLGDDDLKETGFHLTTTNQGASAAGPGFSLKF

[8] = target: Cyclin-dependent kinase 11B (Homo sapiens) (UniProt P21127); assay: Binding affinity to wild-type human partial length CDK11 (M1 to N360 residues) expressed in Escherichia coli BL21 assessed as residual activity at 1000 nM after 1 hr by Kinomescan method relative to control
Sequence of Cyclin-dependent kinase 11B (Homo sapiens) (P21127 whole entry, the tested form may be a part): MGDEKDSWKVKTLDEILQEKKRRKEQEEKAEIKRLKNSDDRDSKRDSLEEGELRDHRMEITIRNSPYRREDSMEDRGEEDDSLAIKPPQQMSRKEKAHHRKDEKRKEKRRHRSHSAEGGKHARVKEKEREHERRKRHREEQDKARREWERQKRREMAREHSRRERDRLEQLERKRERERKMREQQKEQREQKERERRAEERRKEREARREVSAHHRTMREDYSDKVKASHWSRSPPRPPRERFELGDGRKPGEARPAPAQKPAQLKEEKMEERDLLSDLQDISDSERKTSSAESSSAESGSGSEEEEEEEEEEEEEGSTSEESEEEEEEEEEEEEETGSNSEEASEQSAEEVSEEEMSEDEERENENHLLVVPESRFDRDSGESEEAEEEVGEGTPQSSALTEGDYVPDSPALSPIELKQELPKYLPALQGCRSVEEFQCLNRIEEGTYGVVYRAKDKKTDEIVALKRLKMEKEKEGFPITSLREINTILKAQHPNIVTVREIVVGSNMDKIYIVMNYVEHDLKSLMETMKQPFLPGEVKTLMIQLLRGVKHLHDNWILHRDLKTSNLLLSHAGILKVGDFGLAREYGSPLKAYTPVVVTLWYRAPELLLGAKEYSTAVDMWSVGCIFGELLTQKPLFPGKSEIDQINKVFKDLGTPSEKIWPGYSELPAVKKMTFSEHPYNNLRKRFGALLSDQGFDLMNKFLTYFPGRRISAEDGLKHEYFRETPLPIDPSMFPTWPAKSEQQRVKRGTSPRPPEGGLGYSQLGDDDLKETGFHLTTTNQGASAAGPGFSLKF

[9] = target: Macrophage colony-stimulating factor 1 receptor (Homo sapiens) (UniProt P07333); assay: Binding affinity to wild-type human partial length CSF1R (I564 to S939 residues) expressed in Escherichia coli BL21 at 1 uM by Kinomescan method relative to control
[10] = target: Megakaryocyte-associated tyrosine-protein kinase (Homo sapiens) (UniProt P42679); assay: Binding affinity to wild-type human full length CTK (M43 to P508 residues) expressed in HEK293 cells at 1 uM by Kinomescan method relative to control; assay type: cell-based
Outline: (§2)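 Run as one kinome-wide competition binding panel with each compound at a single fixed concentration. Results were plotted as a kinome-wide selectivity map.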

[11] = tested on: Epidermal growth factor receptor (Homo sapiens), P00533 [T790M]; assay: Binding affinity to human partial length EGFR T790M mutant (R669 to G1022 residues) expressed in HEK293 cells at 1 uM by Kinomescan method relative to control; assay type: cell-based
[12] = target: Serine/threonine-protein kinase/endoribonuclease IRE1 (Homo sapiens) (UniProt O75460); assay: Binding affinity to wild-type human partial length ERN1 (S551 to E852 residues) expressed in HEK293 cells at 1 uM by Kinomescan method relative to control; assay type: cell-based
[13] = target: Vascular endothelial growth factor receptor 1 (Homo sapiens) (UniProt P17948); assay: Binding affinity to wild-type human partial length FLT1 (R781 to F1239 residues) expressed in Escherichia coli BL21 at 1 uM by Kinomescan method relative to control
[14] = target: Glycogen synthase kinase-3 beta (Homo sapiens) (UniProt P49841); assay: Binding affinity to wild-type human full length GSK3B (M1 to T433 residues) expressed in HEK293 cells at 1 uM by Kinomescan method relative to control; assay type: cell-based; outline: as §2
[15] = target: Interleukin-1 receptor-associated kinase 4 (Homo sapiens) (UniProt Q9NWZ3); assay: Binding affinity to wild-type human partial length IRAK4 (M1 to S460 residues) expressed in HEK293 cells at 1 uM by Kinomescan method relative to control; assay type: cell-based
Sequence of Interleukin-1 receptor-associated kinase 4 (Homo sapiens) (Q9NWZ3 whole entry, the tested form may be a part): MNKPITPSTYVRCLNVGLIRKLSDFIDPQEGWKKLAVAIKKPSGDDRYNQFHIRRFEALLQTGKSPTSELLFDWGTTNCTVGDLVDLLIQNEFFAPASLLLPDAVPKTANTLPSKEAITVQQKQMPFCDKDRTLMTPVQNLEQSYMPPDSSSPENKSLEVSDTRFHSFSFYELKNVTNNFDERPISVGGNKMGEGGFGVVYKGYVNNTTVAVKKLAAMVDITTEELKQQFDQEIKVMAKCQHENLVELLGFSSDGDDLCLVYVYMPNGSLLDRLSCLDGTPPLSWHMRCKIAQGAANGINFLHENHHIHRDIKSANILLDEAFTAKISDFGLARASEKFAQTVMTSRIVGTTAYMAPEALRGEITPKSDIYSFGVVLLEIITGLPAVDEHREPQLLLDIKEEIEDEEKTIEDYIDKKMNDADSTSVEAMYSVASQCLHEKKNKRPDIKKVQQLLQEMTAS

[16] = target: Leucine-rich repeat serine/threonine-protein kinase 2 (Homo sapiens, UniProt Q5S007); assay: Binding affinity to wild-type human partial length LRRK2 (H970 to E2527 residues) expressed in HEK293 cells at 1 uM by Kinomescan method relative to control; assay type: cell-based
[17] = target: Tyrosine-protein kinase Lyn (Homo sapiens) (UniProt P07948); assay: Binding affinity to wild-type human partial length LYN (C219 to Q511 residues) expressed in Escherichia coli BL21 at 1 uM by Kinomescan method relative to control
Sequence of Tyrosine-protein kinase Lyn (Homo sapiens) (P07948 2-512 limits assumed): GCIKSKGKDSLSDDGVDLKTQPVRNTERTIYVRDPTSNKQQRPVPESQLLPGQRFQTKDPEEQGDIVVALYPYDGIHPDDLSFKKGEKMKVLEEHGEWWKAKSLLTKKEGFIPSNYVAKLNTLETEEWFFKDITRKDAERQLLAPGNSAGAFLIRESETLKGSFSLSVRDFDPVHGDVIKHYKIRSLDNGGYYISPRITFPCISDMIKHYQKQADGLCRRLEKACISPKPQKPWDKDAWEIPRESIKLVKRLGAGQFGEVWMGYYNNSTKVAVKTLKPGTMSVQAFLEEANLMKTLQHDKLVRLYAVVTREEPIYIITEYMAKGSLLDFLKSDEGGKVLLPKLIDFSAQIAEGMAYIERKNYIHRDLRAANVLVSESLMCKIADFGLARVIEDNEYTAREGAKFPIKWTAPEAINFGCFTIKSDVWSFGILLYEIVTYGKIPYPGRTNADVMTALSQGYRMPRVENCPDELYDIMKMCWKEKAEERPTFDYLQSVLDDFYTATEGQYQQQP

[18] = target: Hepatocyte growth factor receptor (Homo sapiens) (UniProt P08581); assay: Binding affinity to wild-type human partial length MET (D1010 to S1367 residues) expressed in Escherichia coli BL21 at 1 uM by Kinomescan method relative to control
[19] = target: Dual specificity mitogen-activated protein kinase kinase 7 (Homo sapiens) (UniProt O14733); assay: Binding affinity to wild-type human full length MKK7 (M1 to R419 residues) expressed in HEK293 cells at 1 uM by Kinomescan method relative to control; assay type: cell-based; outline: as §2
[20] = target: Serine/threonine-protein kinase 4 (Homo sapiens) (UniProt Q13043); assay: Binding affinity to wild-type human full length MST1 (M1 to F487 residues) expressed in Escherichia coli BL21 at 1 uM by Kinomescan method relative to control; outline: as §2
Sequence of Serine/threonine-protein kinase 4 (Homo sapiens) (Q13043 whole entry, the tested form may be a part): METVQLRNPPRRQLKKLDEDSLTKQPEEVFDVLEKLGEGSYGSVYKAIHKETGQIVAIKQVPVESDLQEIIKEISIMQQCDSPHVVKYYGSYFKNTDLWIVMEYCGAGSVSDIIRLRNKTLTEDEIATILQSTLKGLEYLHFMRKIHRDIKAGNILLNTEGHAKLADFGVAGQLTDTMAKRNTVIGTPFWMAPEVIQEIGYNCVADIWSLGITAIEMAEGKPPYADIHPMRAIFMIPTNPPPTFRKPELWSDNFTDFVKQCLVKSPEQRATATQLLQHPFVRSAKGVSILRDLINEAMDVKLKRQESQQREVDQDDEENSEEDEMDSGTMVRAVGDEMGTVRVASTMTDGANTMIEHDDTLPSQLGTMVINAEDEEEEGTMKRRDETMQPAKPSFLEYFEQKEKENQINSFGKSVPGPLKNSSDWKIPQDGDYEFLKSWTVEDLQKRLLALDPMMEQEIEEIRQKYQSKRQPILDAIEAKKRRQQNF

[21] = target: Serine/threonine-protein kinase 3 (Homo sapiens) (UniProt Q13188); assay: Binding affinity to wild-type human partial length MST2 (D17 to E318 residues) expressed in Escherichia coli BL21 at 1 uM by Kinomescan method relative to control
Sequence of Serine/threonine-protein kinase 3 (Homo sapiens) (Q13188 whole entry, the tested form may be a part): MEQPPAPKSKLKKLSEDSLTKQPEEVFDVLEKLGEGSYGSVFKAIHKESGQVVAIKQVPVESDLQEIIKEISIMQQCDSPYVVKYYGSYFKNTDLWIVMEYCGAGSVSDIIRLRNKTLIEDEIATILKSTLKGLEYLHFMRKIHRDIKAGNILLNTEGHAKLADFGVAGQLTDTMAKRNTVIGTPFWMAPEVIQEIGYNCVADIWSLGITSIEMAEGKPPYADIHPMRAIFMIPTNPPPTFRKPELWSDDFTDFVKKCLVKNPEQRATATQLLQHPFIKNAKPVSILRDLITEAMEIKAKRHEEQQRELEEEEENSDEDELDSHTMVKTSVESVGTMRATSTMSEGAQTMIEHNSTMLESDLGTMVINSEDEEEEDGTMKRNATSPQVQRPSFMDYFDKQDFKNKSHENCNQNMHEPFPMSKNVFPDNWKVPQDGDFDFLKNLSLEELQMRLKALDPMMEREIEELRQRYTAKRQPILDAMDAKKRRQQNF

[22] = target: Serine/threonine-protein kinase Nek3 (Homo sapiens) (UniProt P51956); assay: Binding affinity to wild-type human full length NEK3 (M1 to R506 residues) expressed in HEK293 cells at 1 uM by Kinomescan method relative to control; assay type: cell-based; outline: as §1
[23] = target: Serine/threonine-protein kinase Nek4 (Homo sapiens) (UniProt P51957); assay: Binding affinity to wild-type human full length NEK4 (M1 to F841 residues) expressed in HEK293 cells at 1 uM by Kinomescan method relative to control; assay type: cell-based; outline: as §1
[24] = target: cAMP-dependent protein kinase catalytic subunit alpha (Homo sapiens) (UniProt P17612); assay: Binding affinity to wild-type human partial length PKAC-alpha (G10 to F351 residues) expressed in Escherichia coli BL21 at 1 uM by Kinomescan method relative to control
[25] = target: Ribosomal protein S6 kinase alpha-5 (Homo sapiens) (UniProt O75582); assay: Binding affinity to wild-type human partial length C-terminal RPS6KA5 kinase domain 2 (V390 to T718 residues) expressed in Escherichia coli BL21 at 1 uM by Kinomescan method relative to control

| SMILES | pIC50 [1] | Activity [2] | Activity [3] | Activity [4] | Activity [5] | Activity [6] | Activity [7] | Activity [8] | Activity [9] | Activity [10] | Activity [11] | Activity [12] | Activity [13] | Activity [14] | Activity [15] | Activity [16] | Activity [17] | Activity [18] | Activity [19] | Activity [20] | also measured |
| --- | --- | --- | --- | --- | --- | --- | --- | --- | --- | --- | --- | --- | --- | --- | --- | --- | --- | --- | --- | --- | --- |
| CCC(=O)Nc1ccc(C(=O)Nc2ccc(Nc3ncc4c(n3)N(C)c3ccc(C)cc3C(=O)N4C)cc2)cc1 | 7.09 | 61% | 100% | 99% | 96% | 99% | 88% | 100% | 87% | 95% | 78% | 100% | 91% | 82% | 79% | 72% | 97% | 90% | 90% | 83% | Activity [21]: 70%; Activity [22]: 70%; Activity [23]: 76%; Activity [24]: 87%; Activity [25]: 82% |
| C=CC(=O)Nc1ccc(C(=O)Nc2ccc(Nc3ncc4c(n3)N(C)c3ccc(C)cc3C(=O)N4C)cc2)cc1 | 7.36 | 85% | 100% | 100% | 100% | 100% | 100% | 100% | 100% | 100% | 79% | 87% | 87% | 92% | 95% | 85% | 97% | 100% | 100% | 45% | Activity [21]: 100%; Activity [22]: 84%; Activity [23]: 86%; Activity [24]: 100%; Activity [25]: 100% |
